Laboratory results as given in ChEMBL document CHEMBL3045116, “Synthesis and biological evaluation of 2-(5-substituted-1-((diethylamino)methyl)-2-oxoindolin-3-ylidene)-N-substituted-hydrazinecarbothioamides” (Med Chem Res, 2013).

How the values were obtained:
[1] = (§1) Cytotoxicity against MDCK cells assessed as change in cellular morphology; assay type: cell-based, Canis lupus familiaris; conditions: dog, MDCK cells
In short: (§2)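 Uninfected cells were exposed to compound in parallel with the antiviral cultures. The read-out is the minimum cytotoxic concentration that causes a microscopically detectable alteration of normal cell morphology.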

MDCK = experiment: as §1; assay type: cell-based, Canis lupus familiaris; conditions: dog, mdck; in short: as §2
[2] = system: Feline infectious peritonitis virus; experiment: Antiviral activity against Feline Infectious peritonitis virus infected cat CRFK cells assessed as reduction of virus-induced cytopathic effect after 3 days by colorimetric formazan-based MTS assay; assay type: functional, organism-based; conditions: Alphacoronavirus 1, CRFK, 72 h
In short: (§3)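 Confluent cell monolayers were infected with 100 CCID50 of virus, and serial dilutions of compound were added at the time of infection.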

[3] = Cytotoxicity against Felis catus (cat) CRFK cells assessed as change in cellular morphology; assay type: cell-based; conditions: crfk; in short: as §2
Felid alphaherpesvirus 1 = experiment: Antiviral activity against Felid herpesvirus 1 infected cat CRFK cells assessed as reduction of virus-induced cytopathic effect after 3 days by colorimetric formazan-based MTS assay; assay type: functional, organism-based; conditions: Felid alphaherpesvirus 1, CRFK, 72 h
In short: (§4)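 Cells grown to confluency in 96-well plates ([…], Vero for lines 9–10) were infected with 100 CCID50 of virus, and serial compound dilutions were added at infection. Plates were incubated at 37 °C for 3 days, until complete CPE appeared in untreated virus controls.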

HeLa = experiment: (§5) Cytotoxicity against Homo sapiens (human) HeLa cells assessed as change in cellular morphology; assay type: cell-based; conditions: hela; in short: as §2
[4] = as §5; assay type: cell-based; conditions: HeLa cells; in short: as §2
Salmonella typhi = experiment: Antibacterial activity against Salmonella enterica subsp. enterica serovar Typhi assessed as growth inhibition at 50 ug/ml by cup-plate method (reference value: 8 to 10 mm); assay type: functional; conditions: read-out: DIZ
Human alphaherpesvirus 1 [5] = experiment: Antiviral activity against acyclovir-resistant thymidine kinase negative Human herpesvirus 1 strain KOS infected human HEL cells assessed as reduction of virus-induced cytopathic effect after 3 days by colorimetric formazan-based MTS assay; assay type: functional, organism-based; conditions: Human alphaherpesvirus 1, KOS, 72 h; in short: as §3
[6] = Inhibition of beta lactamase assessed as increase in time taken for iodine decolorization relative to control; set-up: concentration or dose not given beside the values; conditions: concentration not given here
Coxsackievirus B4 [7] = experiment: Antiviral activity against Human coxsackievirus B4 infected human HeLa cells assessed as reduction of virus-induced cytopathic effect after 3 days by colorimetric formazan-based MTS assay; assay type: functional, organism-based; conditions: Enterovirus B, 72 h; in short: as §3
Influenza A virus = experiment: Antiviral activity against Unidentified Influenza A virus (H1N1) infected MDCK cells assessed as reduction of virus-induced cytopathic effect after 3 days by colorimetric formazan-based MTS assay; assay type: functional, organism-based; conditions: 72 h; in short: as §3
[8] = system: Respiratory syncytial virus; experiment: Antiviral activity against Respiratory syncytial virus infected human HeLa cells assessed as reduction of virus-induced cytopathic effect after 3 days by colorimetric formazan-based MTS assay; assay type: functional, organism-based; conditions: 72 h; in short: as §3
Influenza A virus H3N2 = experiment: Antiviral activity against Influenza A virus H3N2 infected MDCK cells assessed as reduction of virus-induced cytopathic effect after 3 days by colorimetric formazan-based MTS assay; assay type: functional, organism-based; conditions: 72 h; in short: as §3
Klebsiella pneumoniae = experiment: Antibacterial activity against Klebsiella pneumoniae assessed as growth inhibition at 50 ug/ml by cup-plate method (reference value: 8 to 10 mm); assay type: functional; conditions: read-out: DIZ
[9] = Cytotoxicity against Homo sapiens (human) HEL cells assessed as change in cellular morphology; assay type: cell-based
Bacillus subtilis = experiment: Antibacterial activity against Bacillus subtilis assessed as growth inhibition at 50 ug/ml by cup-plate method (reference value: 8 to 10 mm); assay type: functional; conditions: read-out: DIZ
[10] = system: Mammalian orthoreovirus 1; experiment: Antiviral activity against Mammalian orthoreovirus 1 infected African green monkey Vero cells assessed as reduction of virus-induced cytopathic effect after 3 days by colorimetric formazan-based MTS assay; assay type: functional, organism-based; conditions: Mammalian orthoreovirus 1, Vero, 72 h; in short: as §4
Vaccinia virus = experiment: Antiviral activity against Vaccinia virus infected human HEL cells assessed as reduction of virus-induced cytopathic effect after 3 days by colorimetric formazan-based MTS assay; assay type: functional, organism-based; conditions: Orthopoxvirus vaccinia, 72 h; in short: as §3
[11] = Inhibition of beta lactamase assessed as time for decolorization of iodine (reference value: 79.5 secs)
Human alphaherpesvirus 1 [12] = experiment: Antiviral activity against Human herpesvirus 1 strain KOS infected human HEL cells assessed as reduction of virus-induced cytopathic effect after 3 days by colorimetric formazan-based MTS assay; assay type: functional, organism-based; conditions: Human alphaherpesvirus 1, KOS, 72 h; in short: as §3
[13] = system: Vesicular stomatitis virus; experiment: Antiviral activity against Vesicular stomatitis virus infected human HEL cells assessed as reduction of virus-induced cytopathic effect after 3 days by colorimetric formazan-based MTS assay; assay type: functional, organism-based; conditions: 72 h; in short: as §3
[14] = system: Vesicular stomatitis virus; experiment: Antiviral activity against Vesicular stomatitis virus infected human HeLa cells assessed as reduction of virus-induced cytopathic effect after 3 days by colorimetric formazan-based MTS assay; assay type: functional, organism-based; conditions: 72 h; in short: as §3
Influenza B virus = experiment: Antiviral activity against Influenza B virus infected in MDCK cells assessed as reduction of virus-induced cytopathic effect after 3 days by colorimetric formazan-based MTS assay; assay type: functional, organism-based; conditions: 72 h; in short: as §3
Respirovirus muris = experiment: Antiviral activity against Sendai virus infected African green monkey Vero cells assessed as reduction of virus-induced cytopathic effect after 3 days by colorimetric formazan-based MTS assay; assay type: functional, organism-based; conditions: 72 h
L1210 = experiment: Cytotoxicity against Mus musculus (mouse) L1210 cells assessed as growth inhibition after 48 hr by coulter counter analysis; assay type: functional, cell-based; conditions: L1210, 48 h
In short: (§6)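 Cells in growth medium were allowed to proliferate with variable compound amounts at 37 °C in a humidified CO2 atmosphere. Incubation ran 48 h for L1210, 72 h for CEM and 96 h for HeLa. Cells were then counted with a Coulter counter.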

Human respirovirus 3 = experiment: Antiviral activity against Human parainfluenza virus 3 infected African green monkey Vero cells assessed as reduction of virus-induced cytopathic effect after 3 days by colorimetric formazan-based MTS assay; assay type: functional, organism-based; conditions: Human respirovirus 3, Vero, 72 h; in short: as §4
Coxsackievirus B4 [15] = experiment: Antiviral activity against Human coxsackievirus B4 infected African green monkey Vero cells assessed as reduction of virus-induced cytopathic effect after 3 days by colorimetric formazan-based MTS assay; assay type: functional, organism-based; conditions: Enterovirus B, 72 h; in short: as §3
Human alphaherpesvirus 2 = experiment: Antiviral activity against Human herpesvirus 2 strain G infected human HEL cells assessed as reduction of virus-induced cytopathic effect after 3 days by colorimetric formazan-based MTS assay; assay type: functional, organism-based; conditions: Human alphaherpesvirus 2, strain G, 72 h; in short: as §3
Proteus vulgaris = experiment: Antibacterial activity against Proteus vulgaris assessed as growth inhibition at 50 ug/ml by cup-plate method (reference value: 8 to 10 mm); assay type: functional; conditions: read-out: DIZ
Aspergillus niger = experiment: Antifungal activity against Aspergillus niger assessed as growth inhibition at 50 ug/ml by cup-plate method (reference value: 8 to 10 mm); assay type: functional; conditions: read-out: DIZ
Escherichia coli = experiment: Antibacterial activity against Escherichia coli assessed as growth inhibition at 50 ug/ml by cup-plate method (reference value: 8 to 10 mm); assay type: functional; conditions: read-out: DIZ
Staphylococcus aureus = experiment: Antibacterial activity against Staphylococcus aureus assessed as growth inhibition at 50 ug/ml by cup-plate method (reference value: 8 to 10 mm); assay type: functional; conditions: read-out: DIZ
CCRF-CEM = experiment: Cytotoxicity against Homo sapiens (human) CEM cells assessed as growth inhibition after 72 hr by coulter counter analysis; assay type: functional, cell-based; in short: as §6
Candida albicans = experiment: Antifungal activity against Candida albicans assessed as growth inhibition at 50 ug/ml by cup-plate method (reference value: 8 to 10 mm); assay type: functional; conditions: read-out: DIZ
[16] = Cytotoxicity against Chlorocebus aethiops (African green monkey) Vero cells assessed as change in cellular morphology; assay type: cell-based; conditions: chlorocebus sabaeus
Punta Toro virus = experiment: Antiviral activity against Punta Toro virus infected in African green monkey Vero cells assessed as reduction of virus-induced cytopathic effect after 3 days by colorimetric formazan-based MTS assay; assay type: functional, organism-based; conditions: 72 h; in short: as §3

| SMILES | MCC [1] | CC50 (MDCK) | EC50 [2] | CC50 [3] | EC50 (Felid alphaherpesvirus 1) | CC50 (HeLa) | MCC [4] | zone of inhibition at 50 µg/mL (Salmonella typhi) | EC50 (Human alphaherpesvirus 1 [5]) | inhibition [6] | EC50 (Coxsackievirus B4 [7]) | EC50 (Influenza A virus) | EC50 [8] | EC50 (Influenza A virus H3N2) | zone of inhibition at 50 µg/mL (Klebsiella pneumoniae) | MCC [9] | zone of inhibition at 50 µg/mL (Bacillus subtilis) | EC50 [10] | EC50 (Vaccinia virus) | TIME [11] | further results |
| --- | --- | --- | --- | --- | --- | --- | --- | --- | --- | --- | --- | --- | --- | --- | --- | --- | --- | --- | --- | --- | --- |
| CCN(CC)CN1C(=O)/C(=N/NC(=S)Nc2ccccc2)c2cc(Cl)ccc21 | ≥ 800 nM | 3 µM | > 4 µM | 6.9 µM | > 4 µM | 13.5 µM | ≥ 20 µM | 11 mm | > 20 µM | 49.2% | > 20 µM | > 0.8 µM | > 20 µM | > 0.8 µM | 11 mm | 100 µM | 11 mm | > 20 µM | > 20 µM | 0.0434 h | EC50 (Human alphaherpesvirus 1 [12]): > 20 µM; EC50 [13]: > 20 µM; EC50 [14]: > 20 µM; EC50 (Influenza B virus): > 0.8 µM; EC50 (Respirovirus muris): > 20 µM; IC50 (L1210): 49 µM; EC50 (Human respirovirus 3): > 20 µM; EC50 (Coxsackievirus B4 [15]): > 20 µM; EC50 (Human alphaherpesvirus 2): > 20 µM; zone of inhibition at 50 µg/mL (Proteus vulgaris): 21 mm; zone of inhibition at 50 µg/mL (Aspergillus niger): 11 mm; zone of inhibition at 50 µg/mL (Escherichia coli): 11 mm; zone of inhibition at 50 µg/mL (Staphylococcus aureus): 11 mm; IC50 (CCRF-CEM): 40 µM; zone of inhibition at 50 µg/mL (Candida albicans): 21 mm; MCC [16]: 100 µM; EC50 (Punta Toro virus): > 20 µM |
| CCN(CC)CN1C(=O)/C(=N/NC(=S)Nc2ccc(Cl)cc2)c2ccccc21 | 800 nM | 0.4 µM | > 0.8 µM | 4 µM | > 0.8 µM | 9.8 µM | ≥ 4 µM | 11 mm | ≥ 20 µM | 38.7% | > 4 µM | > 0.16 µM | > 4 µM | > 0.16 µM | 11 mm | 100 µM | 21 mm | > 4 µM | ≥ 20 µM | 0.036 h | EC50 (Human alphaherpesvirus 1 [12]): 15 µM; EC50 [13]: > 20 µM; EC50 [14]: > 4 µM; EC50 (Influenza B virus): > 0.16 µM; EC50 (Respirovirus muris): > 4 µM; IC50 (L1210): 11 µM; EC50 (Human respirovirus 3): > 4 µM; EC50 (Coxsackievirus B4 [15]): > 4 µM; EC50 (Human alphaherpesvirus 2): 15 µM; zone of inhibition at 50 µg/mL (Proteus vulgaris): 11 mm; zone of inhibition at 50 µg/mL (Aspergillus niger): 11 mm; zone of inhibition at 50 µg/mL (Escherichia coli): 21 mm; zone of inhibition at 50 µg/mL (Staphylococcus aureus): 11 mm; IC50 (CCRF-CEM): 10 µM; zone of inhibition at 50 µg/mL (Candida albicans): 11 mm; MCC [16]: 20 µM; EC50 (Punta Toro virus): > 4 µM |
